≈ marks a conversion by molar mass, not a printed value.
Legend:
S. aureus ATCC 29,213 [1] = experiment: MIC, broth microdilution; assay type: cell-based, Staphylococcus aureus; conditions: MHB II, 10^6 CFU/ml, 37 °C, 24 h, triplicate
Summary of the method: (§1)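 Broth microdilution per CLSI. Strains were freshly plated on LB agar from glycerol stocks; the colistin-resistant lpxD mutant was plated on LB with 10 µg/ml colistin. Inoculum was 10^6 CFU/ml in Mueller Hinton broth II with two-fold dilutions of test compound from 100 to 0.10 µg/ml, incubated at 37 °C for 24 h. MIC was the lowest concentration with no growth.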

S. aureus MRSA USA 300 [2] = experiment: MIC, broth microdilution; assay type: cell-based, Staphylococcus aureus; conditions: MHB II, 10^6 CFU/ml, 37 °C, 24 h, triplicate
Summary of the method: as §1

[3] = tested on: P. aeruginosa ATCC 27,853; experiment: MIC, broth microdilution; assay type: cell-based, Pseudomonas aeruginosa; conditions: MHB II, 10^6 CFU/ml, 37 °C, 24 h, triplicate
Summary of the method: as §1

P. aeruginosa (ST175–1) [4] = experiment: MIC, broth microdilution; assay type: cell-based, Pseudomonas aeruginosa; conditions: MHB II, 10^6 CFU/ml, 37 °C, 24 h, triplicate
Summary of the method: as §1

A. baumannii ATCC 19,606 [5] = experiment: MIC, broth microdilution; assay type: cell-based, Acinetobacter baumannii; conditions: MHB II, 10^6 CFU/ml, 37 °C, 24 h, triplicate
Summary of the method: as §1

A. baumannii IB010 [6] = experiment: MIC, broth microdilution; assay type: cell-based, Acinetobacter baumannii; conditions: MHB II, 10^6 CFU/ml, 37 °C, 24 h, triplicate
Summary of the method: as §1

A. baumannii Ab-1 [7] = experiment: MIC, broth microdilution; assay type: cell-based, Acinetobacter baumannii; conditions: MHB II, 10^6 CFU/ml, 37 °C, 24 h, triplicate
Summary of the method: as §1

[8] = tested on: K. pneumoniae ATCC 43,816; experiment: MIC, broth microdilution; assay type: cell-based, Klebsiella pneumoniae; conditions: MHB II, 10^6 CFU/ml, 37 °C, 24 h, triplicate
Summary of the method: as §1

K. pneumoniae CG258 [9] = experiment: MIC, broth microdilution; assay type: cell-based, Klebsiella pneumoniae; conditions: MHB II, 10^6 CFU/ml, 37 °C, 24 h, triplicate
Summary of the method: as §1

E. coli ATCC 25,922 [10] = experiment: MIC, broth microdilution; assay type: cell-based, Escherichia coli; conditions: MHB II, 10^6 CFU/ml, 37 °C, 24 h, triplicate
Summary of the method: as §1

E. coli ESBL 1057.1 [11] = experiment: MIC, broth microdilution; assay type: cell-based, Escherichia coli; conditions: MHB II, 10^6 CFU/ml, 37 °C, 24 h, triplicate
Summary of the method: as §1

S. aureus ATCC 29,213 [12] = experiment: Minimum bactericidal concentration; assay type: cell-based, Staphylococcus aureus; conditions: lowest concentration reducing at least 99.9 % of growth, plated on LB, 37 °C, 24 h, triplicate
S. aureus MRSA USA 300 [13] = experiment: Minimum bactericidal concentration; assay type: cell-based, Staphylococcus aureus; conditions: lowest concentration reducing at least 99.9 % of growth, plated on LB, 37 °C, 24 h, triplicate
[14] = tested on: P. aeruginosa ATCC 27,853; experiment: Minimum bactericidal concentration; assay type: cell-based, Pseudomonas aeruginosa; conditions: lowest concentration reducing at least 99.9 % of growth, plated on LB, 37 °C, 24 h, triplicate
P. aeruginosa (ST175–1) [15] = experiment: Minimum bactericidal concentration; assay type: cell-based, Pseudomonas aeruginosa; conditions: lowest concentration reducing at least 99.9 % of growth, plated on LB, 37 °C, 24 h, triplicate
A. baumannii ATCC 19,606 [16] = experiment: Minimum bactericidal concentration; assay type: cell-based, Acinetobacter baumannii; conditions: lowest concentration reducing at least 99.9 % of growth, plated on LB, 37 °C, 24 h, triplicate
A. baumannii IB010 [17] = experiment: Minimum bactericidal concentration; assay type: cell-based, Acinetobacter baumannii; conditions: lowest concentration reducing at least 99.9 % of growth, plated on LB, 37 °C, 24 h, triplicate
A. baumannii Ab-1 [18] = experiment: Minimum bactericidal concentration; assay type: cell-based, Acinetobacter baumannii; conditions: lowest concentration reducing at least 99.9 % of growth, plated on LB, 37 °C, 24 h, triplicate
[19] = tested on: K. pneumoniae ATCC 43,816; experiment: Minimum bactericidal concentration; assay type: cell-based, Klebsiella pneumoniae; conditions: lowest concentration reducing at least 99.9 % of growth, plated on LB, 37 °C, 24 h, triplicate
K. pneumoniae CG258 [20] = experiment: Minimum bactericidal concentration; assay type: cell-based, Klebsiella pneumoniae; conditions: lowest concentration reducing at least 99.9 % of growth, plated on LB, 37 °C, 24 h, triplicate
E. coli ATCC 25,922 [21] = experiment: Minimum bactericidal concentration; assay type: cell-based, Escherichia coli; conditions: lowest concentration reducing at least 99.9 % of growth, plated on LB, 37 °C, 24 h, triplicate
E. coli ESBL 1057.1 [22] = experiment: Minimum bactericidal concentration; assay type: cell-based, Escherichia coli; conditions: lowest concentration reducing at least 99.9 % of growth, plated on LB, 37 °C, 24 h, triplicate
[23] = tested on: 11 bacterial strains (S. aureus, P. aeruginosa, A. baumannii, K. pneumoniae, E. coli); experiment: Antimicrobial activity screening, summary over groups of strains; assay type: cell-based; conditions: 50 µg/ml screen; all strains, Gram-negative and Gram-positive
11 bacterial strains = experiment: MBC, summary over all strains; assay type: cell-based; conditions: highest value over all strains, converted to molar
Summary of the method: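 The no-peptide growth well, serially diluted and plated, served as reference. Percent growth was calculated from CFU counts; MBC was the lowest concentration giving ≥99.9 % reduction (CLSI). Triplicate.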

K. pneumoniae CG258 [24] = experiment: Time-kill assay; assay type: cell-based, Klebsiella pneumoniae; conditions: 24 h
Summary of the method: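 Broth without compound was the growth control. Samples taken at 0, 3, 6 and 24 h were diluted and plated on MH II agar for CFU counts. Each curve was run at least in duplicate.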

P. aeruginosa ST175–1 = experiment: Inhibition of biofilm formation; assay type: cell-based, Pseudomonas aeruginosa; conditions: ¼ MIC
Summary of the method: (§2)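 Medium was discarded, wells washed with PBS, and biofilm stained with 1 % crystal violet for 15 min at room temperature. After two PBS washes, stain was eluted in 70 % ethanol and read at 595 nm. SBF = (OD595 − OD595 […])/OD600: weak ≤0.5, moderate 0.5–1, strong >1. Triplicate; Kruskal-Wallis with Dunn's test.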

A. baumannii ATCC 19,606 [25] = experiment: Inhibition of biofilm formation; assay type: cell-based, Acinetobacter baumannii; conditions: ¼ MIC
Summary of the method: as §2

A. baumannii Ab-1 [26] = experiment: Inhibition of biofilm formation; assay type: cell-based, Acinetobacter baumannii; conditions: ¼ MIC
Summary of the method: as §2

[27] = tested on: K. pneumoniae ATCC 43,816; experiment: Inhibition of biofilm formation; assay type: cell-based, Klebsiella pneumoniae; conditions: ¼ MIC
Summary of the method: as §2

K. pneumoniae CG258 [28] = experiment: Inhibition of biofilm formation; assay type: cell-based, Klebsiella pneumoniae; conditions: ¼ MIC
Summary of the method: as §2

Stability in human serum = assay type: in vitro ADME; conditions: 25 % (v/v)
Summary of the method: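 Test compound was added to RPMI with human serum pre-equilibrated at 37 °C, giving 333.33 µM final compound and 25 % (v/v) final serum. Mixtures were stirred at 37 °C for 10, 30, 45 or 60 min. Proteins were precipitated with 96 % ethanol, cooled at 4 °C for 15 min and spun at 14,000 g. Supernatants were run on C18 RP-HPLC (TFA/CH3CN gradient, 220 nm); degradation was taken from loss of native peak area. Duplicate.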

[29] = tested on: Galleria mellonella larvae; experiment: In vivo toxicity in Galleria mellonella larvae; conditions: G. mellonella larvae, 50 µg/larvae (10 μl of 5 mg/ml), 30 °C, N=10 per group
Summary of the method: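 Sixth-instar Galleria mellonella larvae (200–300 mg) were held in sawdust at 4 °C until use. Groups of ten were injected with 10 μl of test compound, colistin or 0.9 % NaCl saline control into the second rear proleg, then kept at 30 °C.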

erythrocytes = conditions: percent hemolysis at 150 μM (table footnote); ref Oddo et al., 2016; cited from earlier work

| SMILES | MIC (S. aureus ATCC 29,213 [1]) | MIC (S. aureus MRSA USA 300 [2]) | MIC [3] | MIC (P. aeruginosa (ST175–1) [4]) | MIC (A. baumannii ATCC 19,606 [5]) | MIC (A. baumannii IB010 [6]) | MIC (A. baumannii Ab-1 [7]) | MIC [8] | MIC (K. pneumoniae CG258 [9]) | MIC (E. coli ATCC 25,922 [10]) | MIC (E. coli ESBL 1057.1 [11]) | MBC (S. aureus ATCC 29,213 [12]) | MBC (S. aureus MRSA USA 300 [13]) | MBC [14] | MBC (P. aeruginosa (ST175–1) [15]) | MBC (A. baumannii ATCC 19,606 [16]) | MBC (A. baumannii IB010 [17]) | MBC (A. baumannii Ab-1 [18]) | MBC [19] | MBC (K. pneumoniae CG258 [20]) | also measured |
| --- | --- | --- | --- | --- | --- | --- | --- | --- | --- | --- | --- | --- | --- | --- | --- | --- | --- | --- | --- | --- | --- |
| CC[C@H](C)[C@H](NC(=O)[C@H](CCCCN)NC(=O)[C@H](CCCCN)NC(=O)[C@H](Cc1ccccc1)NC(=O)[C@H](CC(C)C)NC(=O)[C@@H](CCCCN)NC(=O)[C@@H](N)CCCCN)C(=O)N[C@@H](CC(C)C)C(=O)N[C@@H](CCCCN)C(=O)N[C@@H](Cc1ccc(O)cc1)C(=O)N[C@@H](CC(C)C)C(N)=O [BP145] | 50 µg/mL (≈ 35.2 µM) | 50 µg/mL (≈ 35.2 µM) | 50 µg/mL (≈ 35.2 µM) | 50 µg/mL (≈ 35.2 µM) | 6.25 µg/mL (≈ 4.4 µM) | 25 µg/mL (≈ 17.6 µM) | 12.5 µg/mL (≈ 8.8 µM) | 25 µg/mL (≈ 17.6 µM) | 12.5 µg/mL (≈ 8.8 µM) | 6.25 µg/mL (≈ 4.4 µM) | 12.5 µg/mL (≈ 8.8 µM) | 50 µg/mL (≈ 35.2 µM) | 50 µg/mL (≈ 35.2 µM) | 50 µg/mL (≈ 35.2 µM) | 50 µg/mL (≈ 35.2 µM) | 12.5 µg/mL (≈ 8.8 µM) | 25 µg/mL (≈ 17.6 µM) | 12.5 µg/mL (≈ 8.8 µM) | 25 µg/mL (≈ 17.6 µM) | 12.5 µg/mL (≈ 8.8 µM) | MBC (E. coli ATCC 25,922 [21]): 6.25 µg/mL (≈ 4.4 µM); MBC (E. coli ESBL 1057.1 [22]): 12.5 µg/mL (≈ 8.8 µM); growth inhibition of all the strains [23]: ≈ 90%; highest MBC observed (11 bacterial strains): 0.035 mmol/L; bactericidal activity in time-kill assay (K. pneumoniae CG258 [24]; peptide at 2× MIC): bactericidal; SBF index compared to BP607 (P. aeruginosa ST175–1): reduced SBF indices compared to BP607; SBF index compared to BP607 (A. baumannii ATCC 19,606 [25]): reduced SBF indices compared to BP607; SBF index compared to BP607 (A. baumannii Ab-1 [26]): reduced SBF indices compared to BP607; SBF index compared to BP607 [27]: reduced SBF indices compared to BP607; biofilm formation (K. pneumoniae CG258 [28]): inhibited biofilm formation; remaining at 1 h, 333.33 µM (Stability in human serum): 35%; survival after 24h [29]: 70% |
| CC[C@@H](C)[C@@H](NC(=O)[C@@H](CCCCN)NC(=O)[C@@H](CCCCN)NC(=O)[C@@H](Cc1ccccc1)NC(=O)[C@@H](CC(C)C)NC(=O)[C@@H](CCCCN)NC(=O)[C@H](N)CCCCN)C(=O)N[C@H](CC(C)C)C(=O)N[C@H](CCCNC(=N)N)C(=O)N[C@H](Cc1ccc(O)cc1)C(=O)N[C@H](CC(C)C)C(N)=O [BP607, reference compound] | 50 µg/mL (≈ 34.5 µM) | 50 µg/mL (≈ 34.5 µM) | 25 µg/mL (≈ 17.3 µM) | 50 µg/mL (≈ 34.5 µM) | 3.13 µg/mL (≈ 2.16 µM) | 25 µg/mL (≈ 17.3 µM) | 6.25 µg/mL (≈ 4.31 µM) | 12.5 µg/mL (≈ 8.63 µM) | 12.5 µg/mL (≈ 8.63 µM) | 6.25 µg/mL (≈ 4.31 µM) | 12.5 µg/mL (≈ 8.63 µM) | 50 µg/mL (≈ 34.5 µM) | 50 µg/mL (≈ 34.5 µM) | 25 µg/mL (≈ 17.3 µM) | 100 µg/mL (≈ 69 µM) | 6.25 µg/mL (≈ 4.31 µM) | 50 µg/mL (≈ 34.5 µM) | 6.25 µg/mL (≈ 4.31 µM) | 12.5 µg/mL (≈ 8.63 µM) | 12.5 µg/mL (≈ 8.63 µM) | MBC (E. coli ATCC 25,922 [21]): 6.25 µg/mL (≈ 4.31 µM); MBC (E. coli ESBL 1057.1 [22]): 12.5 µg/mL (≈ 8.63 µM); growth inhibition of all the strains [23]: ≈ 90%; bactericidal activity in time-kill assay (K. pneumoniae CG258 [24]; peptide at 2× MIC): bactericidal; bactericidal activity in time-kill assay (K. pneumoniae CG258 [24]; peptide at the MIC): maintained this bactericidal effect; mortality after 24h [29]: 80%; Hemolysis (erythrocytes): 42% |

From publication PMC11904594 (Current Research in Microbial Sciences, 2025)
